This is a sample that favours compounds with a hit; in the whole collection about 1.7% have one here.
STEP block – blocks human striatal-enriched tyrosine phosphatase. P54829. recombinant STEP, OMFP fluorogenic substrate, fluorescence. inhibition, % at 20 µM. 360,000 tested, 0.25% active;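 active = inhibition at 20 µM, scaled per plate between control wells, above about 37%, limit read from the data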;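 also: 0% = DMSO with enzyme and substrate and 100% = substrate only without enzyme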
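Assay system: isolated STEP enzyme / Timing: 20 min at room temperature, dark / Doses: 20 µM, 1% DMSO / Technique: fluorescence intensity, excitation 480 nm, emission 540 nm / Reagent: fluorogenic phosphatase substrate OMFP at 25 µM final / Measure: percent inhibition scaled to no-enzyme and uninhibited-enzyme controls, plate-pattern corrected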
SUMO1-SIM PPI – SUMO1-SIM interaction modulation | P63165 | SUMO1 binding to a labelled peptide, TR-FRET, 1 h | inhibition, % at 20 µM | 360,000 tested, 0.33% active | AID 602429; in the data active = inhibition above about 37%
Target sequence (P63165 whole entry, looked up): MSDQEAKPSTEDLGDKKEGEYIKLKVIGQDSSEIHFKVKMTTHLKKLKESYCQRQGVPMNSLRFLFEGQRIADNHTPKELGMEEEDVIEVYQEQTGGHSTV
Scp1 inh – Scp-1 (human) phosphatase inhibition; Q9GZU7; Recombinant Scp1, phosphopeptide, malachite green phosphate absorbance; inhibition, % at 20 µM; 340,000 tested, 0.88% active; AID 493091;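 active = inhibition above about 50% at 20 µM, limit read from the data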;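 also: plate controls were DMSO wells with enzyme for no effect and wells lacking enzyme for full effect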
Target sequence (Q9GZU7 76-261 limits assumed): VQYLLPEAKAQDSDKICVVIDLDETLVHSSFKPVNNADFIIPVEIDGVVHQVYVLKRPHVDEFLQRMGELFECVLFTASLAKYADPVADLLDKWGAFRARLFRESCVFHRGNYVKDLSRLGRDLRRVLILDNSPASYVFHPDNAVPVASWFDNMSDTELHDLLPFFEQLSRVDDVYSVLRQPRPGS
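Assay system: SCP-1 catalytic fragment, aa 76-261 | Buffer or medium: Tris acetate buffer pH 5.5 with MgCl2 and Tween-20 | Compound: One concentration, 20 µM, with 1.0% DMSO | Also added: Phospho 17-mer peptide substrate | Signal: Absorbance at 630 nm | Incubation: 45 min enzyme reaction at room temperature | Measure: % inhibition of SCP-1 phosphate liberation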
LMPTP inh – blocks human LMPTP phosphatase. P24666. recombinant LMPTP-A, OMFP fluorogenic substrate, fluorescence intensity. inhibition, % at 20 µM. 360,000 tested, 0.22% active;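 active = compounds that cut the enzyme signal by at least half of the control window in the single-dose screen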;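 also: plate controls were DMSO wells with enzyme plus substrate for no effect and substrate without enzyme for full effect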
Target sequence (P24666 whole entry, looked up): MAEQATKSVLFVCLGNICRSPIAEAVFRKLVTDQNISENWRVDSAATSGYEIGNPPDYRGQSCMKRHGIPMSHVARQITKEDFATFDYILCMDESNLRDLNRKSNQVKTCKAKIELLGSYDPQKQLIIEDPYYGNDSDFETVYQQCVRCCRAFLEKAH
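Assay system: LMPTP-A enzyme. Input: 0.625 nM LMPTP-A final. Probe or stimulus: 400 µM OMFP. Compound dosing: single 20 µM dose. Schedule: 50 min dark incubation at room temperature. Detection: fluorescence intensity of OMFP turnover product. Read-out: percent inhibition versus substrate-only and uninhibited controls. Benchmarks: no-enzyme low control, uninhibited high control.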
DNMT1 inh – DNMT1 (human) enzyme inhibition | DNMT1 molecular beacon, Hinp1I cleavage, fluorescence | inhibition (reported as % activation of signal), % at 10 µM | 360,000 tested, 0.83% active; in the data active = inhibition above about 50%
Beacon interf DR – beacon fluorescence artifact, dose response counter-screen | shares compounds with DNMT1 inh | 200 tested, under 10 active | IC50, µM | molecular beacon fluorescence, spectral interference counter-screen; call rule not given here
DNMT1 inh conf – DNMT1 inhibition confirmation, single concentration | DNMT1 molecular beacon HinP1I cleavage, fluorescence | 2,300 tested, 8% active | shares compounds with DNMT1 inh | AID 602385 | inhibition, % at 10 µM;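 active = average inhibition of at least 30% in the single-concentration confirmation test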
Beacon interf – shows spectral interference in the DNMT1 beacon assay | 2,300 tested, 1% active | DNMT1 molecular beacon spectral interference counterscreen, fluorescence 485/520 | activation (fluorescence interference), % at 10 µM | shares compounds with DNMT1 inh;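 active = activation of at least 30% at 10 µM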;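 also: DNMT1 catalytic domain with a HinP1I cleavage step and a FAM/dabcyl DNA beacon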
An asterisk follows results filed as active; . = not tested or not shown.

SMILES | STEP block | SUMO1-SIM PPI | Scp1 inh | LMPTP inh | DNMT1 inh | DNMT1 inh conf | Beacon interf | others
CCOP(=O)(OCC)C(NC(=O)NS(=O)(=O)c1ccc(C)cc1)c1ccccc1 (stereo unspecified) | -0.5 | 1.1 | 3.6 | 0.2 | 1.5 | . | .
CCc1noc(C)c1C(=O)N(CC)CC(=O)NCc1ccc(F)cc1 | -0.9 | 8.7 | . | -0.6 | 6.5 | . | .
CC(=O)c1cccc(OCC(=O)N(C)CC(=O)NCc2ccco2)c1 | 8.9 | 16.8 | 81.3* | 0.2 | 96.5* | 52.5* | 1.2 | Beacon interf DR=>99
COc1ccc(Cn2c(-c3ccccc3)nc3c(c(=O)c4ccccc4n3C)c2=O)cc1 | 4.4 | 11.4 | 5.5 | 4.6 | 37.5 | . | .
COc1cc(C(CC(=O)N2CCCC2)c2c(OC)cc(OC)c3c(-c4ccccc4)cc(=O)oc23)cc(OC)c1OC (stereo unspecified) | 1.6 | -12.6 | 28.9 | 2.9 | 31.2 | . | .
Cc1ccc(NC(=O)/C(C#N)=C(\N)C(Cl)(Cl)Cl)nc1 | 1.0 | 4.5 | -10.7 | -0.1 | 0.2 | . | .
Cc1cc(C)c(C#N)c(N2CCCC2)n1 | 0.5 | 2.2 | -5.6 | -0.9 | 0.3 | . | .
COc1ccc(NC(=O)CNc2ccccc2N2CCCC2=O)cc1S(=O)(=O)N1CCOCC1 | -2.8 | -1.6 | 0.4 | 0.2 | 1.7 | . | .
Cc1cc2c(cc1C)[n+](C)cn2CC(O)COCc1ccccc1 (stereo unspecified) | 0.9 | -1.8 | 32.6 | -0.2 | 5.0 | . | .
CC(C)C(CCNC(=O)CC(Cc1ccccc1)c1ccco1)c1ccco1 (stereo unspecified) | 2.9 | 0.0 | -7.3 | 0.8 | 60.9* | 1.2 | -0.9
O=C(Nc1ccc(-c2cn3ccccc3n2)cc1)c1ccc(Cl)cc1 | 8.7 | 2.7 | -0.6 | 35.6 | 52.6* | 2.5 | 7.7
O=c1[nH]cc(S(=O)(=O)N2CCN(c3ccccc3F)CC2)c(=O)[nH]1 | -2.6 | 4.1 | . | -2.2 | 4.6 | . | .
O=C(c1ccccc1)c1ccc(O)c(O)c1O | 32.0 | 20.1 | 66.3* | 51.0* | 77.8* | 7.2 | -2.6
CSc1ncnc2c1ncn2CCCNCc1ccc2c(c1)OCO2 | 3.0 | 3.7 | . | -0.2 | 6.5 | . | .
COc1ccc(NS(=O)(=O)c2ccc(O)c(NC(=O)c3cc4c(C)nn(-c5ccc(F)cc5)c4s3)c2)cc1 | -2.0 | 11.8 | 16.0 | 3.4 | 96.7* | 68.9* | -4.1 | Beacon interf DR=>99
COc1ccc(C(=O)Nc2ccnn2C2CCN(C(=O)c3cccnc3)CC2)cc1 | 0.4 | -1.6 | 12.9 | -0.1 | -0.1 | . | .
CCOC(=O)c1c(C)[nH]c(C(=O)OCC(=O)N2CCc3ccccc32)c1C | -1.7 | 1.5 | -4.8 | -0.1 | 61.9* | 3.9 | -0.2
O=C(NCCC(=O)N1CCCCCCC1)c1ccc(Cl)cc1 | -0.8 | -23.4 | 1.0 | -5.9 | -1.5 | . | .
O=C(COc1ccc(Cl)cc1Cl)Nc1cccc(-c2ccc(N3CCOCC3)nn2)c1 | 0.2 | -9.2 | 2.2 | -0.7 | 6.5 | . | .
Cn1c(=O)c2c(ncn2CC(=O)OCC(=O)c2ccc(OC(F)F)cc2OC(F)F)n(C)c1=O | -0.1 | 3.9 | . | 0.2 | -0.3 | . | .
COc1ccc(NC(=O)CSc2nnc(-c3ccco3)c(-c3ccco3)n2)cc1OC | -2.2 | -12.4 | 12.2 | 1.4 | -4.4 | . | .
CCC1=NN2C(=N)/C(=C\c3ccc(SCc4ccco4)o3)C(=O)N=C2S1 | 16.8 | 53.9* | 43.5 | 42.1 | 107.6* | 5.8 | 2.8
C/C(=N\NC(=O)c1ccc(NS(=O)(=O)c2cccs2)cc1)c1ccc(C(C)(C)C)cc1 | -2.3 | 5.0 | -1.2 | 0.4 | 4.4 | . | .
c1ccc2c(c1)C1=NCCN1c1ccccc1-2 | 2.9 | 2.2 | . | 2.8 | 65.5* | 47.6* | 0.3 | Beacon interf DR=>99
CC(=O)Nc1ccc(OCc2cn(CC(=O)c3ccc(O)cc3)nn2)cc1 | 0.2 | 4.6 | . | 0.3 | 57.2* | 4.3 | -6.0
CCOc1ccc(NC(=O)C(CC)n2nc(C)c3c(C)n(-c4ccccc4)nc3c2=O)cc1 (stereo unspecified) | 1.6 | 3.8 | 9.7 | -1.9 | -0.5 | . | .
O=C(N/N=C/c1ccc([N+](=O)[O-])cc1)c1cc(-c2ccc3c(c2)OCO3)n[nH]1 | 1.0 | 14.5 | -7.8 | 3.8 | 50.2* | 0.3 | -6.4
CCSC1=N/C(=C\c2ccc(-c3ccccc3[N+](=O)[O-])o2)C(=O)S1 | 1.4 | -0.8 | -19.6 | 5.1 | -2.7 | . | .

High-throughput results deposited in PubChem BioAssay by Sanford-Burnham Center for Chemical Genomics.
